# High-throughput results deposited in PubChem BioAssay by The Scripps Research Institute Molecular Screening Center.
# Compounds with a hit are over-represented: about 3.4% of the library has one in this group of screens.
# CHRM1 PAM: human M1 muscarinic receptor positive allosteric modulators, primary screen, CHO-K1 cells, Fluo-8 calcium fluorescence, 1536-well | CHO-K1 hM1, ACh EC20; 0% = ACh EC20, 100% = maximal ACh | activation, % at 3 µM | 360,000 compounds, 0.088% hits; in the data active = activation above about 19%, passing the limit was not always enough
# Target sequence (P11229 whole entry, looked up): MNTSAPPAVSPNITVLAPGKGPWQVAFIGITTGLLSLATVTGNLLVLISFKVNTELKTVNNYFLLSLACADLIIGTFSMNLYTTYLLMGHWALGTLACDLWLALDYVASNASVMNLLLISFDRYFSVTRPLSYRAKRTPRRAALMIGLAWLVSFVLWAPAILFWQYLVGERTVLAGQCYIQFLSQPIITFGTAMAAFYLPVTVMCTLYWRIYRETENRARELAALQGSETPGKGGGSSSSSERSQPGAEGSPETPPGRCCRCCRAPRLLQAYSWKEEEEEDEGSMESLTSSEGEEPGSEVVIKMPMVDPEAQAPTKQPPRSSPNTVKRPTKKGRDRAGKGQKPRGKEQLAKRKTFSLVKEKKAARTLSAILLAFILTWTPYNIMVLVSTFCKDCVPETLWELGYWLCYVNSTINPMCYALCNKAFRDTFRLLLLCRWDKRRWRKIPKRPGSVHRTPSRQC
# M1 ag: human M1 muscarinic receptor agonists, primary screen, Fluo-8 calcium fluorescence, CHO-K1 cells, HTS; Muscarinic acetylcholine receptor M1 (Homo sapiens), P11229; CHO-K1 hM1, agonist mode; 0% DMSO, 100% acetylcholine EC100; activation, % at 3 µM; 360,000 compounds, 0.33% hits; AID 588814, 2011;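 active = activation above the run's mean compound activation plus 3 SD, cut at about 16% in these data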;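 also: peak over basal fluorescence ratio within a 140 s kinetic read after compound addition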
# CHRM1 antagonist: human M1 muscarinic receptor antagonists, primary screen, CHO-K1 cells, Fluo-8 calcium fluorescence, 1536-well. Muscarinic acetylcholine receptor M1 (Homo sapiens), P11229. CHO-K1 hM1, ACh EC80 antagonist. inhibition, % at 3 µM. 360,000 compounds, 1.3% hits. AID 588852, 2011;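 active = percent inhibition above its own plate's cutoff, namely the mean of that plate's compound wells plus 3 SD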;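 also: peak over basal fluorescence ratio during 140 s after agonist addition; 0% = ACh EC80 plus DMSO and 100% = DMSO alone without agonist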
# TAAR1 antagonist: human TAAR1 antagonists, primary screen, Fluo-8 calcium fluorescence, CHO RD-HGA16 cells. Trace amine-associated receptor 1 (Homo sapiens), Q96RJ0. antagonist. inhibition, % at 3 µM. 360,000 compounds, 1.5% hits. AID 624466, 2012;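 active = inhibition above a per-plate cutoff, the mean inhibition of test compounds on that plate plus 3 SD, cut at about 49% in these data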;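 also: 0% = DMSO plus EC80 beta-PEA response and 100% = DMSO alone without agonist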
#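 System: RD-HGA16 CHO cells with stable hTAAR1 and Gα16 | Probe or stimulus: EC80 β-phenethylamine stimulus | Dosing: 3 µM, single point | Times: Dye loading 75 min at 37 °C, then 30 min room temperature | Measured by: Fluo-8 calcium-sensitive fluorescence | Read-out basis: % inhibition of agonist calcium response | Replicates: n of 1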
# TAAR1 agonist: human TAAR1 agonists, primary screen, Fluo-8 calcium fluorescence, CHO RD-HGA16 cells | Trace amine-associated receptor 1 (Homo sapiens), Q96RJ0 | vehicle wells 0%, saturating PEA agonist 100% | activation, % at 3 µM | 360,000 compounds, 0.99% hits | AID 624467, 2012;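 active = activation above the mean activation of all test compounds in the run plus 3 SD, cut at about 38% in these data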
#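 Benchmarks: low control DMSO, high control PEA (EC100); System: CHO RD-HGA16 cells carrying human TAAR1 plus Gα16; Detection: Fluo-8 fluorescence, 5 s baseline then 140 s kinetic read; Schedule: 17-24 h plating, Fluo-8 75 min 37 °C, 30 min RT; Read-out basis: % activation from peak over basal fluorescence ratio, DMSO-to-PEA scaled.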
# nonsel antag count: nonselective antagonists in TAAR1 counter-screen cells, counter-screen for hTAAR1 antagonist project, cell-based, fluorescence, calcium | shares compounds with TAAR1 antagonist | counterscreen cell line, antagonist mode | inhibition, % at 3 µM | 2,400 compounds, 77% hits | AID 651780, 2012; in the data active = inhibition above about 22%;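 also: CHO-Ga16 host cells stimulated with ATP at an EC80 level; 0% = agonist EC80 plus vehicle and 100% = vehicle without agonist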
# TAAR1 antag conf: human TAAR1 antagonists, retest of hits, confirmation, cell-based, fluorescence; shares compounds with TAAR1 antagonist; TAAR1-expressing cells, fluorescence antagonist read-out; inhibition, % at 3 µM; 2,400 compounds, 40% hits; AID 651785, 2012; in the data active = inhibition above about 49%;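 also: CHO-Ga16 host cells challenged with agonist PEA near its EC80; 0% = agonist at EC80 plus vehicle and 100% = vehicle with no agonist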
# Ga16 nonsel ag: calcium activation in Ga16-expressing cells, counter-screen for TAAR1 antagonist project, cell-based, fluorescence; activation, % at 3 µM; 2,400 compounds, 18% hits; AID 651953, 2012; agonist counterscreen; shares compounds with TAAR1 antagonist; in the data active = activation above about 12%;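 also: 0% = vehicle wells and 100% = saturating stimulus response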
# TAAR1 ag counter: TAAR1 activation by candidate antagonists – cell-based, fluorescence, counter-screen for TAAR1 antagonist project | shares compounds with TAAR1 antagonist | hTAAR1 cell line, agonist mode | activation, % at 3 µM | 2,400 compounds, 2% hits; in the data active = activation above about 37%;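 also: CHO cells stably expressing TAAR1 with calcium dye readout; 0% = DMSO vehicle and 100% = full agonist response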
# * = called active by the depositor; . = no result given.
SMILES,CHRM1 PAM,M1 ag,CHRM1 antagonist,TAAR1 antagonist,TAAR1 agonist,nonsel antag count,TAAR1 antag conf,Ga16 nonsel ag,TAAR1 ag counter
Cc1c(C(=O)NCc2c(F)cc(F)cc2F)oc2ccc(S(=O)(=O)N3CCOCC3)cc12,-5,-5,13,68*,19,24*,47,11,17
COCCNC(=S)N(C)[C@H]1C[C@H]2c3[nH]c4c(-c5ccc6c(c5)OCO6)cccc4c3CCN2C(=O)[C@H]1[C@H](C)O,.,.,.,62*,15,29*,45,4,8
CN1CCN(c2nc(-c3ccc(Cl)c(Cl)c3)nc3ccccc23)CC1,1,-2,-5,.,.,.,.,.,.
COc1ccc(CNC(=O)CN(Cc2ccccc2)S(=O)(=O)c2ccc(Cl)cc2)cc1,-9,-4,10,63*,16,42*,65*,12*,14
Cc1ccccc1-c1cc(C(=O)NCc2cccc(Br)c2)n(CC2CC(c3cccnc3)=NO2)n1 (stereo unspecified),-19,-10,27,69*,11,26*,38,7,9
COC(=O)C1(C)CCCC2(C)C3CCC(C(C)C)C(CO)C3C(CO)CC12 (stereo unspecified),-4,4,25,82*,25,32*,55*,14*,20
COC(=O)c1ccc2c(=O)n(CCCCCC(=O)N3CCN(c4ccccc4)CC3)c(=O)[nH]c2c1,0,1,11,74*,24,58*,72*,14*,22
CCOC(=O)c1[nH]c2ccc(OC)cc2c1NC(=O)CN1CCc2ccccc2C1,-9,-2,23*,60*,17,23*,51*,11,23
COc1ccc(C(C(=O)NC2CCCCC2)N(Cc2ccco2)C(=O)c2snc(C(N)=O)c2N)cc1 (stereo unspecified),-12,-1,25*,71*,15,31*,53*,9,8
O=C(Nc1cccc(-n2cnnn2)c1)c1cccc(Cl)c1,-3,1,7,11,17,.,.,.,.
O=C(NCc1ccco1)c1cc(-c2cccs2)nc2ccccc12,-3,-7,7,62*,12,27*,42,6,3
Cc1ccc(C)c(OCCC(=O)OCC(=O)Nc2ccc(C)c(S(=O)(=O)N3CCCCC3)c2)c1,-2,0,3,53*,6,39*,44,7,8
CCOc1ccc2[nH]c3c(NCCc4ccc(OC)c(OC)c4)ncnc3c2c1,-8,-3,1,51*,6,18,31,4,1
COc1ccc(CN2CCC(CO)(Cc3ccccc3C(F)(F)F)CC2)c(F)c1,-14,-4,17,-19,11,.,.,.,.
CCCCc1c(-c2ccccc2OC)ncn1Cc1ccc(F)c(F)c1,.,.,.,7,1,.,.,.,.
COc1ccccc1NS(=O)(=O)c1cccc(NC(=O)Nc2ccccc2)c1,-21,6,59*,98*,35,60*,94*,15*,50*
CC(=O)Nc1ccc(S(=O)(=O)N(C)CC(=O)OCC(=O)c2cc(C)n(-c3ccc4c(c3)OCO4)c2C)cc1,-6,-6,4,56*,11,23*,36,7,6
C[C@H](O)[C@@H]1C(=O)N2CCc3c([nH]c4cccc(-c5ccccc5)c34)[C@@H]2C[C@@H]1N(C)C(=O)C1CCCCC1,.,.,.,-15,1,.,.,.,.
COc1cc2c(cc1OC)C(c1ccccc1[N+](=O)[O-])=NCC2,4,-4,-8,-26,1,.,.,.,.
CC1(C)c2[nH]c3ccccc3c2C[C@@H]2C(=O)N(c3ccc(F)cc3F)C(=O)N21,-8,-2,15,61*,30,40*,52*,17*,25
CC(C)C(=O)NC(=S)Nc1ccc(S(=O)(=O)N(C)Cc2ccccc2)cc1,-14,-1,19,69*,6,34*,50*,7,-2
CCOC(=O)CN(C(=O)COc1nc(-c2ccccc2)cc(C)c1C#N)c1cccc(OC)c1,-1,-4,10,55*,10,25*,46,6,8
O=C(C[C@H]1C/C=C\C[C@@H](Cc2ccc(F)cc2)C(=O)O[C@@H](c2ccccc2)CNC1=O)NCCO,-2,-6,4,22,3,.,.,.,.
Nc1nc(SCC(=O)Nc2ccccc2)[nH]c(=O)c1-c1ccccc1,7,-4,-4,-2,6,.,.,.,.
Cc1ccc(C)c(NC(=O)C(Sc2nc3ccccc3c(=O)n2CC(C)C)c2ccccc2)c1 (stereo unspecified),-1,3,12,56*,7,28*,50*,3,1
SMILES,CHRM1 PAM,M1 ag,CHRM1 antagonist,TAAR1 antagonist,TAAR1 agonist,nonsel antag count,TAAR1 antag conf,Ga16 nonsel ag,TAAR1 ag counter
COc1ccc(CNC(=O)C(c2ccco2)N(Cc2cccs2)C(=O)Cc2cccs2)cc1 (stereo unspecified),-3,4,-17,75*,20,35*,63*,9,7
COc1ccc(Cl)cc1NC(=O)CNc1ccccc1CN(C)C1CCCCC1,-16,-7,11,-3,-2,.,.,.,.
CCCCNc1cccc2c1S(=O)(=O)N[C@@H](Cc1ccccc1)CO2,.,.,.,11,0,.,.,.,.
CC(C)COc1cccc(C(=O)N(CC(=O)Nc2ccccc2C(F)(F)F)Cc2ccco2)c1,4,-3,-1,61*,9,18,41,6,9
CCOC(=O)C1(Cc2cccc(Cl)c2)CCCN(C(=O)C2CC2)C1 (stereo unspecified),5,0,5,18,4,.,.,.,.
COc1cc(CN2CCN(S(=O)(=O)c3ccccc3)CC2)cc(OC)c1OC,8,0,-12,-4,0,.,.,.,.
